pIC50: −log10 of the molar value.
Assays:
[1] = target: Bromodomain-containing protein 4 (Homo sapiens, UniProt O60885); assay: Inhibition of BRD4(1) (unknown origin) incubated for 4 hrs by (+)-JQ1 fluorescent ligand based fluorescence anisotrophy
HT-29 = assay: Growth inhibition of human HT-29 cells after 72 hrs by SRB assay; assay type: functional, cell-based; settings: HT-29, 72 h
How it was run: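 HT-29 cells are grown in McCoy's 5A with 10% FBS at 37 °C, 5% CO2. DMSO stocks (0.01 mol/L) are diluted in normal saline just before use. Cells are treated in triplicate with gradient concentrations for 72 h at 37 °C.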

[2] = Growth inhibition of human MM1S cells after 72 hrs by CellTiter-Glo luminescent cell viability assay; settings: MM1.S
MV4-11 = assay: Growth inhibition of human MV4-11 cells after 72 hrs by CellTiter-Glo luminescent cell viability assay; settings: MV4-11, 72 h

pIC50 [1] | pIC50 (HT-29) | pIC50 [2] | pIC50 (MV4-11) | Compound
6.30 | 4.45 | – | – | O=c1[nH]c(-c2ccc(F)c(S(=O)(=O)NC3CCCC3)c2)cs1
6.66 | 4.55 | 5.76 | 6.35 | Cc1c(NC(=O)C2CC2)cc(-c2csc(=O)[nH]2)cc1S(=O)(=O)NC1CCCC1
6.52 | 4.24 | – | – | O=c1[nH]c(-c2cc(Br)cc(S(=O)(=O)NC3CCCC3)c2)cs1
6.34 | 5.21 | 5.45 | 6.16 | Nc1cc(-c2csc(=O)[nH]2)cc(S(=O)(=O)NC2CCCC2)c1
6.60 | 4.63 | 5.47 | 6.47 | O=c1[nH]c(-c2ccc(Cl)c(S(=O)(=O)NC3CCCC3)c2)cs1
6.10 | 4.70 | 5.39 | 6.22 | Cc1c(NC(=O)c2cccs2)cc(-c2csc(=O)[nH]2)cc1S(=O)(=O)NC1CCCC1
5.65 | – | – | – | O=c1[nH]c(-c2cccc(S(=O)(=O)NC3CC3)c2)cs1
6.40 | 4.61 | 5.64 | 6.17 | COCC(=O)Nc1ccc(-c2csc(=O)[nH]2)cc1S(=O)(=O)NC1CCCC1
6.10 | 4.89 | – | – | O=C(Nc1ccc(-c2csc(=O)[nH]2)cc1S(=O)(=O)NC1CCCC1)C1CC1
5.69 | – | – | – | O=c1[nH]c(-c2cccc(S(=O)(=O)NC3CCCCC3)c2)cs1
5.85 | – | – | – | O=c1[nH]c(-c2cccc(S(=O)(=O)NC3CCCC3)c2)cs1
6.03 | 4.63 | – | – | CCCC(=O)Nc1cc(-c2csc(=O)[nH]2)cc(S(=O)(=O)NC2CCCC2)c1C

The next lines start with the molecule.

Compound | pIC50 [1] | pIC50 (HT-29) | pIC50 [2] | pIC50 (MV4-11)
CCCC(=O)Nc1cc(-c2csc(=O)[nH]2)cc(S(=O)(=O)NC2CCCC2)c1 | 6.77 | 4.86 | 5.60 | 6.10
O=c1[nH]c(-c2cccc(S(=O)(=O)Nc3ccon3)c2)cs1 | 5.13 | – | – | –
Nc1ccc(NS(=O)(=O)c2cccc(-c3csc(=O)[nH]3)c2)cc1 | 5.08 | – | – | –
O=c1[nH]c(-c2cccc(S(=O)(=O)NCC3CCCO3)c2)cs1 (stereo not drawn) | 5.03 | – | – | –
O=c1[nH]c(-c2cccc(S(=O)(=O)NCc3ccccc3)c2)cs1 | < 5.00 | – | – | –
COc1ccc(NS(=O)(=O)c2cccc(-c3csc(=O)[nH]3)c2)cc1 | < 5.00 | – | – | –
O=c1[nH]c(-c2cccc(S(=O)(=O)NC3CCOC3)c2)cs1 (stereo not drawn) | 5.24 | – | – | –
O=c1[nH]c(-c2ccccc2F)cs1 | < 4.00 | – | – | –
O=c1[nH]c(-c2cccc(S(=O)(=O)NCCc3cccs3)c2)cs1 | < 5.00 | – | – | –

— ChEMBL document CHEMBL3407418, “Fragment-based drug discovery of 2-thiazolidinones as BRD4 inhibitors: 2. Structure-based optimization” (J Med Chem, 2015)
